Experimental data published in ChEMBL document CHEMBL4266029, “Zampanolides B-E from the Marine Sponge Cacospongia mycofijiensis: Potent Cytotoxic Macrolides with Microtubule-Stabilizing Activity” (J Nat Prod, 2018).
Activity calls are given as the source filed them. No cut-off for these calls is given here.

What was measured:
HL-60 [1] = test: Antiproliferative activity against human HL60 cells after 72 hrs by MTT assay; type: functional, cell-based; conditions: HL-60, 72 h
Outline: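 HL-60 cells seeded at 1 × 10^4 cells/well, exposed to 2-fold serial dilutions with paclitaxel as positive control, 72 h at 37 °C. MTT (5 mg/mL in PBS) added for 2 h at 37 °C. Formazan dissolved overnight at 37 °C in 10% SDS/45% dimethylformamide, absorbance read at 570 nm. n = 3 independent experiments, two technical replicates each.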

HL-60 [2] = test: Cell cycle arrest in human HL60 cells assessed as accumulation at S phase at 1 uM after 18 hrs by propidium iodide staining based flow cytometry (reference value: 27%); type: functional
Outline: (§1)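 HL-60 cells seeded at 1 × 10^5 cells/well, exposed to 1 μM compound for 18 h at 37 °C. Stained 30 min in the dark with propidium iodide (0.05 mg/mL in 0.1% sodium citrate, 0.1% Triton X-100, 100 μg/mL RNase), then DNA content read by flow cytometry. Reported as % cells in each phase; n = 2 replicates from a single experiment.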

HL-60 [3] = test: Cell cycle arrest in human HL60 cells assessed as accumulation at G2/M phase at 1 uM after 18 hrs by propidium iodide staining based flow cytometry (reference value: 22%); type: functional; outline: as §1
HL-60 [4] = test: Cell cycle arrest in human HL60 cells assessed as accumulation at G1 phase at 1 uM after 18 hrs by propidium iodide staining based flow cytometry (reference value: 51%); type: functional; outline: as §1
Sus scrofa [5] = species on record: Sus scrofa; test: Induction of porcine tubulin polymerization assessed as microtubule stabilization at 2.8 uM measured at 1 min interval over 100 mins
Outline: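 Fluorescence-based assay with purified porcine brain tubulin, no microtubule-associated proteins, glycerol omitted from polymerization buffer. Compound at 2.8 μM final, paclitaxel 2.8 μM as positive control, vehicle control. Tubulin buffer added immediately before reading. Kinetic read at 37 °C, λex 360/λem 450 nm, every 1 min for 100 min. n = 3 replicates, single preparation.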

Sus scrofa [6] = species on record: Sus scrofa; test: Induction of porcine tubulin polymerization assessed as microtubule stabilization at 27 uM measured at 1 min interval over 100 mins
Outline: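 Fluorescence-based in vitro assay with purified porcine brain tubulin, run without microtubule-associated proteins and with glycerol omitted from the polymerization buffer. Compound at 27 μM final, with tubulin buffer added just before reading. Kinetic read at 37 °C, λex 360/λem 450 nm, every 1 min for 100 min. n = 3 replicates from a single preparation.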

Structure (SMILES) | IC50 (HL-60 [1]) [nM] | Activity (HL-60 [2]) [%] | Activity (HL-60 [3]) [%] | Activity (HL-60 [4]) [%] | Activity (Sus scrofa [5]) | Activity (Sus scrofa [6])
C=C1C[C@@H]2C/C=C/C(=O)C/C(C)=C/C=C/C(=O)O[C@H]([C@H](O)NC(=O)/C=C\C=C\C)C/C(C)=C/[C@H](C1)O2 | 3.3 | 30 | 54 | 16 | Active | –
CC(=O)O[C@H]1C(=O)[C@@]2(C)[C@H]([C@H](OC(=O)c3ccccc3)[C@]3(O)C[C@H](OC(=O)[C@H](O)[C@@H](NC(=O)c4ccccc4)c4ccccc4)C(C)=C1C3(C)C)[C@]1(OC(C)=O)CO[C@@H]1C[C@@H]2O [PACLITAXEL] | – | 24 | 58 | 18 | Active | –
C=C1C[C@@H]2C/C=C/C(=O)C/C(C)=C\C=C\C(=O)O[C@H]([C@H](O)NC(=O)/C=C\C=C\C)C/C(C)=C/[C@H](C1)O2 [ZAMPANOLIDE] | 3.2 | 28 | 54 | 18 | Active | –
C=C1C[C@@H]2C/C=C/C(=O)C/C(C)=C\C=C\C(=O)O[C@H](C=O)C/C(C)=C/[C@H](C1)O2 | 240 | 29 | 54 | 17 | – | inactive
C=C1C[C@@H]2CCCC(=O)C/C(C)=C\C=C\C(=O)O[C@H]([C@H](O)NC(=O)/C=C\C=C\C)C/C(C)=C/[C@H](C1)O2 | 300 | 25 | 30 | 44 | – | inactive
C=C1C[C@@H]2C/C=C/C(=O)C/C(C)=C\C=C\C(=O)O[C@H]([C@H](O)NC(=O)/C=C/C=C\C)C/C(C)=C/[C@H](C1)O2 | 5.3 | 26 | 55 | 19 | Active | –
